For series [1], the target named is Myosin light chain kinase 2, skeletal/cardiac muscle (Homo sapiens) (UniProt Q9H1R3). As to the kind of experiment: Inhibition of MYLK2 at 1 uM.
Series [2] in a line: Inhibition of recombinant GST-tagged P70S6K using 5FAM-KRSRTRTDSYSAGQ-COOH as substrate by fluorescence based assay. A digest of the protocol:
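GST-tagged P70S6K (a.a. 1-421) at 5 nM, 50 μM ATP, 5 μM 5FAM-peptide. Product separated from substrate by charge (electrophoretic mobility shift, −2500/−500 V). Duplicates, nonlinear regression fit.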

Series [3] in a line: Solubility of the compound at pH 6.5. It counts as physicochemical. The settings on record: buffer.
Series [4] has as its target Hepatocyte growth factor receptor (Homo sapiens) (UniProt P08581). As to the kind of experiment: Inhibition of MET at 1 uM.
Series [5] is described as follows: Inhibition of p38 at 1 uM.
Series [6] has as its target T1, Aurora kinase A (Homo sapiens, UniProt O14965).
T1 sequence (O14965 whole entry): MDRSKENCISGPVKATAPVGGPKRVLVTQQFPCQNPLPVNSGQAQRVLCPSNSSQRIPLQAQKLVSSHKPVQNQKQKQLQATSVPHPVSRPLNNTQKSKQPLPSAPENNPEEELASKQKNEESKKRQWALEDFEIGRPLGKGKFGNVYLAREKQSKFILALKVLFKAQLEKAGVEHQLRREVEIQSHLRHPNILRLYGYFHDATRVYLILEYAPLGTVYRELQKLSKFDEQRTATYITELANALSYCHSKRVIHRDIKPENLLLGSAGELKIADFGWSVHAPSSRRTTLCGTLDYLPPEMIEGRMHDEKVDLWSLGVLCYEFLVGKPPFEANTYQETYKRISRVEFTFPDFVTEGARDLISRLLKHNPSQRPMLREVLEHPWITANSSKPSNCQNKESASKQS
As to the kind of experiment: Inhibition of Aurora A.

In series [7] the target is Calcium/calmodulin-dependent protein kinase type II subunit alpha (Homo sapiens) (UniProt Q9UQM7). As to the kind of experiment: Inhibition of CAMK2A at 1 uM.
Calcium/calmodulin-dependent protein kinase type II subunit alpha (Homo sapiens), sequence (Q9UQM7 whole entry): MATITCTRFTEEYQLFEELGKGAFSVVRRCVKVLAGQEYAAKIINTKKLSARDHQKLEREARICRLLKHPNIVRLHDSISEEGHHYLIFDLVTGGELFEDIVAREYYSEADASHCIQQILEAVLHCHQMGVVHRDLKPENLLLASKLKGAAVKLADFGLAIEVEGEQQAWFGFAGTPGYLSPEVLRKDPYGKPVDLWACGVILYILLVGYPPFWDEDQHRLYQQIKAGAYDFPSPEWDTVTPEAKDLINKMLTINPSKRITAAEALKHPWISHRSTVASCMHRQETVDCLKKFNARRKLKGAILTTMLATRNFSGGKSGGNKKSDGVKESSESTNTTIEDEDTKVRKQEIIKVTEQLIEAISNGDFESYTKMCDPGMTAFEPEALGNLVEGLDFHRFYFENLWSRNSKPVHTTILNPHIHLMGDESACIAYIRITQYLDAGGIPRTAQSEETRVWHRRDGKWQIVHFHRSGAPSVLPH
The target in series [8] is T2, Serine/threonine-protein kinase MARK1 (Homo sapiens, UniProt Q9P0L2). As to the kind of experiment: Inhibition of MARK1.
Target sequence in this assay (Q9P0L2 whole entry): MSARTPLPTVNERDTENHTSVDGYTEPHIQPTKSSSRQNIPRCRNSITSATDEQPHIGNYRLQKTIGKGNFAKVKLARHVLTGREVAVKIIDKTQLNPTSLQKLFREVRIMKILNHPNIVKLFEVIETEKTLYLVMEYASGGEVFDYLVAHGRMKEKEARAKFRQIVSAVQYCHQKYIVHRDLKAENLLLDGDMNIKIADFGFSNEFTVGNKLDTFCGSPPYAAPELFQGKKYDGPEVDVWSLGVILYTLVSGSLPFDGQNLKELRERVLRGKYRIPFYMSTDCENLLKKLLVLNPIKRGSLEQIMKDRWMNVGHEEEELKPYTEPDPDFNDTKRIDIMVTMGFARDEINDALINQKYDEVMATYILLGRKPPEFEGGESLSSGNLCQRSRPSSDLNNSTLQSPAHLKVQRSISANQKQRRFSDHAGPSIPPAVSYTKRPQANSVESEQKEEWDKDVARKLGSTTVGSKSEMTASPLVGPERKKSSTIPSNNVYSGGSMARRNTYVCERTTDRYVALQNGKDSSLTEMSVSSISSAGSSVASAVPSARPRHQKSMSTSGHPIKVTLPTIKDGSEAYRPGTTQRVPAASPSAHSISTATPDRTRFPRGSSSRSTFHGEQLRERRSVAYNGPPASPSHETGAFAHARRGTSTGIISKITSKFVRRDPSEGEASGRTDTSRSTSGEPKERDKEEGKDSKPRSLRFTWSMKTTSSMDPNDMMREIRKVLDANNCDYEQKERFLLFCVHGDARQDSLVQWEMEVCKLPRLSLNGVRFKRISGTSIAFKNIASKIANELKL
For series [9], the target named is Serine/threonine-protein kinase PAK 4 (Homo sapiens) (UniProt O96013). As to the kind of experiment: Inhibition of PAK4 at 1 uM.
Serine/threonine-protein kinase PAK 4 (Homo sapiens), sequence (O96013 whole entry, looked up): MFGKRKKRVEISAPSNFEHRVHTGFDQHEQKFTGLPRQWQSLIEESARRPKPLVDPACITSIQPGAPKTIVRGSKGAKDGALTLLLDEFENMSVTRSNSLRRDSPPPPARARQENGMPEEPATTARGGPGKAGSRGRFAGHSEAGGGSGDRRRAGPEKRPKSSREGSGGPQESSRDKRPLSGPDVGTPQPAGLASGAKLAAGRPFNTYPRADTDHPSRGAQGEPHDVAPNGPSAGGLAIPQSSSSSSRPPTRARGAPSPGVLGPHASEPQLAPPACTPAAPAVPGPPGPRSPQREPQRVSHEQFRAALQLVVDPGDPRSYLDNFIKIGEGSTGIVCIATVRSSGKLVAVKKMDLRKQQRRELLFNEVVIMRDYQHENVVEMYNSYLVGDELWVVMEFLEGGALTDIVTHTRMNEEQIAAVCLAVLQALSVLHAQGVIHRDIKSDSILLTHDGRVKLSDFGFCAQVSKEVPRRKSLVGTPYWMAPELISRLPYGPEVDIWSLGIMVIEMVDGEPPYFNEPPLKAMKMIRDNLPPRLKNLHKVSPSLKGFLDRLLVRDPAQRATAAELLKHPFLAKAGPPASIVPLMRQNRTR
For series [10], the target named is Serine/threonine-protein kinase pim-2 (Homo sapiens) (UniProt Q9P1W9). As to the kind of experiment: Inhibition of PIM2 at 1 uM.
Serine/threonine-protein kinase pim-2 (Homo sapiens), sequence (Q9P1W9 whole entry, looked up): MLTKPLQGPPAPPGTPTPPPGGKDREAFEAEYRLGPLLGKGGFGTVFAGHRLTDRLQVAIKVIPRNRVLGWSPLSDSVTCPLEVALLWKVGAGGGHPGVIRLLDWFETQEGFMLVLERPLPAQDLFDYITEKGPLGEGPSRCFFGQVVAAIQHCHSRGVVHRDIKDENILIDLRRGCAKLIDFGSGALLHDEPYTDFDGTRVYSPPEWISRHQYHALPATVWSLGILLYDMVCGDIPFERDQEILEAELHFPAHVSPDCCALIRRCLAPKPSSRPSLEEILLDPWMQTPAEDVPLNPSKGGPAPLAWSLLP
In series [11] the target is T3, Tyrosine-protein kinase JAK3 (Homo sapiens) (UniProt P52333).
T3 sequence (whole entry): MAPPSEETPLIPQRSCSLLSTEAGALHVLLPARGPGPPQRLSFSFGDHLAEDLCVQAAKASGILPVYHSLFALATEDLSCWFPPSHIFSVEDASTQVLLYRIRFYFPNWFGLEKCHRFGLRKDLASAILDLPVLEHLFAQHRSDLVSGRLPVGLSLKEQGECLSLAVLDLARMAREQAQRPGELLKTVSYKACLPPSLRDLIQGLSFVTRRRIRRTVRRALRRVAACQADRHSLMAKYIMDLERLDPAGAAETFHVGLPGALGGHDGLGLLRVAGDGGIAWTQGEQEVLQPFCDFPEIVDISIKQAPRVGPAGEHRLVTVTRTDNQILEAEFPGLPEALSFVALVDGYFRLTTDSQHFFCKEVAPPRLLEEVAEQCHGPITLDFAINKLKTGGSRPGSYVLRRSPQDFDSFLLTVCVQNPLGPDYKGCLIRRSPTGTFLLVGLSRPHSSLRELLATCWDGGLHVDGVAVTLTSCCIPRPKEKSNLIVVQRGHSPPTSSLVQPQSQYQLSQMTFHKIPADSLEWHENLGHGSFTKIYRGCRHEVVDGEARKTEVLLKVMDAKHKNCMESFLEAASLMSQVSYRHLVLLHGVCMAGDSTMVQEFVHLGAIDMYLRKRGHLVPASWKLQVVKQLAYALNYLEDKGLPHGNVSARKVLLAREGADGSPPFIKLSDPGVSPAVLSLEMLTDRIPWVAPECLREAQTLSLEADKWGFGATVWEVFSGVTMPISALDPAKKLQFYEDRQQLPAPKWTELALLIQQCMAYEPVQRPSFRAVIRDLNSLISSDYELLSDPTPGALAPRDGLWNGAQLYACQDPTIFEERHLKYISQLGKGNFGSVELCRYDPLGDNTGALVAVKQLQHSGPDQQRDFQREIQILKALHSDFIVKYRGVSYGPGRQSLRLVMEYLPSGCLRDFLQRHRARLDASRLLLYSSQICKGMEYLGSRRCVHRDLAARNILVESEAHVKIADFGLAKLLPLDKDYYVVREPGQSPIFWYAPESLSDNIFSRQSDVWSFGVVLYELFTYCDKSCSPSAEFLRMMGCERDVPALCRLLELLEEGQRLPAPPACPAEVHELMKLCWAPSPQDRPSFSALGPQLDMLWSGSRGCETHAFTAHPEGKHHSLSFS
As to the kind of experiment: Inhibition of JAK3 at 1 uM.

The target of series [12] is Tyrosine-protein kinase Lck (Homo sapiens) (UniProt P06239). As to the kind of experiment: Inhibition of LCK at 1 uM.
Tyrosine-protein kinase Lck (Homo sapiens), sequence (P06239 2-509 limits assumed): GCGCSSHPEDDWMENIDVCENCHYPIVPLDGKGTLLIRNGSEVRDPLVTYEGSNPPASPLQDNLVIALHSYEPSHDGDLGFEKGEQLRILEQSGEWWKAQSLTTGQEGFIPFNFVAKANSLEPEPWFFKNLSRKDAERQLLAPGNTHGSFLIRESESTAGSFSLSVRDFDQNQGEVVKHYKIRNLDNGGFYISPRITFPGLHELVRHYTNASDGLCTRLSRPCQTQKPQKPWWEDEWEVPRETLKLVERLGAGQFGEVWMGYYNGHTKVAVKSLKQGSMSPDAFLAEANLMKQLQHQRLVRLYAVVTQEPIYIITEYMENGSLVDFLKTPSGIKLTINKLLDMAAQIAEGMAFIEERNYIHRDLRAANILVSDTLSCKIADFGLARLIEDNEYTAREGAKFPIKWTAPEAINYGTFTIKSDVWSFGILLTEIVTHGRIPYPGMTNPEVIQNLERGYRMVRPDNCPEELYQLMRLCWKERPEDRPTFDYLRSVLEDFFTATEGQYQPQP
The target of series [13] is T2, Serine/threonine-protein kinase MARK1. As to the kind of experiment: Inhibition of MARK1 at 1 uM.
Target sequence in this assay (Q9P0L2 whole entry, looked up): as the sequence (Q9P0L2 whole entry) above
For series [14], the target named is T4, 3-phosphoinositide-dependent protein kinase 1 (Homo sapiens, UniProt O15530).
T4 sequence (O15530 whole entry): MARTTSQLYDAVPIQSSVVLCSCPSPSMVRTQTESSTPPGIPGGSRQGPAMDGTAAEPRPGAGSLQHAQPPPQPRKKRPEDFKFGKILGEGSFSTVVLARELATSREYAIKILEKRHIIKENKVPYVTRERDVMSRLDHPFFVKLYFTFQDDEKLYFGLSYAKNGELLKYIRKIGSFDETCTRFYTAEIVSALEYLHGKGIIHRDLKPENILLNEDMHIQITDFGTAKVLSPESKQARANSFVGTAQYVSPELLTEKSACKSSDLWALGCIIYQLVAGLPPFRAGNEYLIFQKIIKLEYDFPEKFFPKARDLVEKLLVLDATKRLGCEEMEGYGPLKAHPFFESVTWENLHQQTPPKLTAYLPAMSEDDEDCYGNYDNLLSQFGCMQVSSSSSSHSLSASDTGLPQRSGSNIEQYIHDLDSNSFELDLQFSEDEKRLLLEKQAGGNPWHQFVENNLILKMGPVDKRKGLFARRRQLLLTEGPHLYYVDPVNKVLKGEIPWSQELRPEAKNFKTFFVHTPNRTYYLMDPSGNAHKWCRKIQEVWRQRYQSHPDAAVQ
As to the kind of experiment: Inhibition of PDK1-mediated AKT1 phosphorylation at T308 in human H460 cells after 2 hrs by ELISA. It is filed as cell-based. The gist of the method: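 Cells seeded at 50,000 per well and left to adhere overnight. Inhibitor was added as a 3-fold serial dilution from 0.0169 nM to 10 μM for 2 h, then cells were lysed. Lysates were tested in a commercial pAKT-T308 sandwich ELISA per the kit protocol. IC50 from duplicates, each run repeated at least twice.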
(In general: In an ELISA, binding on a coated surface is turned into a signal by an enzyme label.)

In series [15] the target is Ephrin type-A receptor 2 (Homo sapiens) (UniProt P29317). As to the kind of experiment: Inhibition of EPHA2 at 1 uM.
Ephrin type-A receptor 2 (Homo sapiens), sequence (P29317 whole entry): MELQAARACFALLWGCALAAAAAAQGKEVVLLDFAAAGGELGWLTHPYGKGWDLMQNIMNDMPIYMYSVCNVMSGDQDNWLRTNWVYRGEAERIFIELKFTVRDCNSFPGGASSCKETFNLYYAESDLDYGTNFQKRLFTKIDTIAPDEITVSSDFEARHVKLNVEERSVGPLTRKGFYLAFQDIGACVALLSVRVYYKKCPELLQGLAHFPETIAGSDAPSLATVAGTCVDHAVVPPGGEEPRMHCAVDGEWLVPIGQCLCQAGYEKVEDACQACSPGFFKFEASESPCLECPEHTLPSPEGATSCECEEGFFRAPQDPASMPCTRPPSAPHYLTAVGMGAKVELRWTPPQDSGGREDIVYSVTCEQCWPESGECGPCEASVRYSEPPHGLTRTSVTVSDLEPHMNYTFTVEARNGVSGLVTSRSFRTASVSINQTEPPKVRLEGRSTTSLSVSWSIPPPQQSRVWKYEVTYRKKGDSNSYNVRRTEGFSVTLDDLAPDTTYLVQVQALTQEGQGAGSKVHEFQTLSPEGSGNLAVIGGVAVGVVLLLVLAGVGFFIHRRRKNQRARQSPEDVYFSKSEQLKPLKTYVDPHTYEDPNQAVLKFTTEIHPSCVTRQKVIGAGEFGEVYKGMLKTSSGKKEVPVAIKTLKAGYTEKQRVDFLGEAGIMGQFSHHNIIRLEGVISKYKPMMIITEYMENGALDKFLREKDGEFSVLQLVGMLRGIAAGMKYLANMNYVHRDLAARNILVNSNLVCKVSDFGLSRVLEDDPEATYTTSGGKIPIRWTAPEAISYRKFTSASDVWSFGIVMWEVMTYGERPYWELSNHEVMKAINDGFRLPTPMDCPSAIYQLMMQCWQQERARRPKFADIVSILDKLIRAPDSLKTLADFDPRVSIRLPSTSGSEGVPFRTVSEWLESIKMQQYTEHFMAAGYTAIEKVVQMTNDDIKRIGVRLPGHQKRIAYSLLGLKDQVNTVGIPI
Series [16] has as its target Proto-oncogene tyrosine-protein kinase Src (Homo sapiens) (UniProt P12931). As to the kind of experiment: Inhibition of SRC at 1 uM.

This is an account of results in ChEMBL document CHEMBL1938337, “Discovery of novel, potent, and selective inhibitors of 3-phosphoinositide-dependent kinase (PDK1)” (J Med Chem, 2011).

One may read the inhibition as the change of the read-out against control, counted positive when it falls. The term Ki denotes a measure of affinity in units of concentration, obtained from inhibition or displacement. In general, solubility refers to how much of the substance goes into solution per volume. What is called IC50 is the concentration needed to halve the response being measured. The low end stands for higher potency, the high end for lower potency.

Converted amounts (≈) assume the structure as drawn.

Proto-oncogene tyrosine-protein kinase Src (Homo sapiens), sequence (P12931 2-536 limits assumed): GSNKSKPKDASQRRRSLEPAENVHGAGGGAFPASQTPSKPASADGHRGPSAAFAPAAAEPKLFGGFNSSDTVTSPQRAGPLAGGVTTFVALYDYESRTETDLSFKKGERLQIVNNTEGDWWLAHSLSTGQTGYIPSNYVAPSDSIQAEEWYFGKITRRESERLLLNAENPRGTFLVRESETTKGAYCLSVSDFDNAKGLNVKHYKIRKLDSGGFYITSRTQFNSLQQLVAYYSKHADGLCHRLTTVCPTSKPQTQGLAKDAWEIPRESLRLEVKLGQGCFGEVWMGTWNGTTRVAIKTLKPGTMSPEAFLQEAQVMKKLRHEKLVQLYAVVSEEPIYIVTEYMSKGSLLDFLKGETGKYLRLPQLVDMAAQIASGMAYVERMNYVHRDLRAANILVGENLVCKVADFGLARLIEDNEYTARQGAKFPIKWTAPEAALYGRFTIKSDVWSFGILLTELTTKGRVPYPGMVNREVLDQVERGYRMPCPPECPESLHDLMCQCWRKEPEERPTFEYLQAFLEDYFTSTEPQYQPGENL
Myosin light chain kinase 2, skeletal/cardiac muscle (Homo sapiens), sequence (Q9H1R3 whole entry): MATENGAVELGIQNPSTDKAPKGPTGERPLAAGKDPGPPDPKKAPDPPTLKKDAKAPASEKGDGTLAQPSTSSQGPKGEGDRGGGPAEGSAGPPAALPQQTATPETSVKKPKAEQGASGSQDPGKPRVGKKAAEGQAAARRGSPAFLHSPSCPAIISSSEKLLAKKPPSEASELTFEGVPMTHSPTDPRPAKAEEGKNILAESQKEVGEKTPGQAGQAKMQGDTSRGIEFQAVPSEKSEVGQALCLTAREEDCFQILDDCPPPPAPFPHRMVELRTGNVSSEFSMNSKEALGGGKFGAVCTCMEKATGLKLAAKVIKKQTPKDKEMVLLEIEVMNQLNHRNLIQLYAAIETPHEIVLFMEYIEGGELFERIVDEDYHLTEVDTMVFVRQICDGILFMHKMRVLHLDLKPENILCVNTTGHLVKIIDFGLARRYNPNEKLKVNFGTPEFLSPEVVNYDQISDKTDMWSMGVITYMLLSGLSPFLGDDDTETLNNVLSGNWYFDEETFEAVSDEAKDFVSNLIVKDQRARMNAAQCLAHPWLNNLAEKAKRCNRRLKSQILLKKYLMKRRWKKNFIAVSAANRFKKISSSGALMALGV

For `CC(=O)N1CC[C@@H](Nc2cncc(C(=O)c3cn(C(C)C)c4ncnc(N)c34)n2)[C@H]1c1ccccc1`, the inhibition in series [1] is -2%; in series [4] it was 4%; in series [5] it was 0%; in series [7] it was 32%; in series [9] it was 25%; in series [10], -2%. The inhibition in series [11] was -2%; in series [12] it was 11%; in series [13], 47%; in [15], 3%; in series [16] it was 14%. Moreover, in [2], the Ki was 3.6 µM. In series [3], the solubility came to 510 µM (≈ 247 µg/mL). The IC50 was 820 nM in series [6], 1300 nM in series [8] and 320 nM in series [14].

With `CC(=O)N1CC[C@@H](Nc2cncc(C(=O)c3cn(C(C)C)c4ncnc(N)c34)n2)[C@H]1c1ccc(F)cc1`, the inhibition in [1] is -8%; in series [4], 8%; in series [5] it was -1%; in [7], 73%; in [9] it was 46%; in [10] it was 7%. The inhibition in [11] came out at 6%; in series [12], 22%; in series [13], 74%; in series [15], 1%; in series [16] it was 21%. Also, the Ki in series [2] came out at 10 µM. In [3], this molecule came in with a solubility of 390 µM (≈ 196 µg/mL). Further, the IC50 in series [6] was found to be 460 nM; in series [8], 590 nM; in series [14], 160 nM.

With `CC(C)n1cc(C(=O)c2cncc(N[C@@H]3CCN(C=O)[C@@H]3c3ccc(F)cc3)n2)c2c(N)ncnc21`, the inhibition in [1] came out at 3%; in series [4], 12%; in [5] it was 6%; in series [7] it was 62%; in [9], 63%; in series [10], 9%. Also, the inhibition was 16% in series [11]; 27% in series [12]; 84% in series [13]; 7% in series [15]; 29% in [16]. Further, the Ki in series [2] came to 0.89 µM. The molecule also yielded a solubility in series [3] of 290 µM (≈ 142 µg/mL). The IC50 in series [6] worked out at 140 nM; in series [8], 110 nM; in series [14], 120 nM.
